Compound activity from PubChem.
Sampled rows, rich in hits. Any-hit rate of the full collection: about 29%.
CYP2C19 activ – human CYP2C19 activators, primary screen, biochemical, luminescence. recombinant CYP2C19, luciferin-H EGE luminescence; hits give high values; 0 = fully inhibited enzyme, 1 = untreated enzyme. activation factor at 5 µM. 96,000 tested, under 10 active;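 active = activation factor of at least 2 at 5 µM in the primary screen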;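 note: 0 = wells with 2.5 mM tranylcypromine and 1 = vehicle-only wells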
Target sequence (P33261 whole entry, looked up): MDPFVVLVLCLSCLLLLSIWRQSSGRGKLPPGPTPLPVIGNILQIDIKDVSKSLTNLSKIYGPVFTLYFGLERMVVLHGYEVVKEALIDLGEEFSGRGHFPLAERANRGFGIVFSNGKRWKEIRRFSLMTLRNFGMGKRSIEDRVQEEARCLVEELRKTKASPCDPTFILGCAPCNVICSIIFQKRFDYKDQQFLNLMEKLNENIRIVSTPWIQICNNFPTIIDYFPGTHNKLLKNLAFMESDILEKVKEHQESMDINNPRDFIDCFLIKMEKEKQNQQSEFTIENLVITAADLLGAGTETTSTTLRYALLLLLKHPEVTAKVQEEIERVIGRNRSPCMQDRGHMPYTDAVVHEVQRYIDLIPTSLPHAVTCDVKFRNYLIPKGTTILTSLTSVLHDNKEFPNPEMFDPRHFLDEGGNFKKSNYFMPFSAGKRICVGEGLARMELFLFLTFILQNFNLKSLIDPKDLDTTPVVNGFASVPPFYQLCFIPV
tolC growth inh – growth inhibitors of E. coli tolC mutant, primary screen, strain BW25113 ΔtolC::kan, 384-well; actives 2.2% (n = 65,000); growth inhibition, % at 10 µM (by protocol); AID 573, 2007; OD615;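 active = growth inhibition at or above a cutoff equal to the mean over every tested compound plus 3 SD, cut at about 60% in these data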;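 note: growth measured after 20 h incubation at 37 °C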
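Signal: optical density read at 615 nm; Assay system: E. coli ΔtolC::kan strain BW25113; Times: 20 h incubation with compound, 37 °C; Dosing: 10 µM final, single dose.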
CYP2C19 inhib – blockers of cytochrome P450 2C19 activity – biochemical, luminescence, ADME assay, primary screen; P33261; CYP2C19 Supersomes, luciferin-H EGE luminescence, 30 min; inhibition, % at 5 µM; actives 21% (n = 96,000); AID 778, 2007;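 active = CYP2C19 inhibition above a set limit at 5 µM in the primary screen, cut at about 50% in these data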;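 note: plate controls were negative control wells for no effect and 2.5 mM tranylcypromine positive control for full effect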
CYP2C9 activ – human CYP2C9 activators, primary screen, biochemical, luminescence. activation factor at 5 µM. actives 1.4% (n = 96,000). recombinant CYP2C9, luciferin-H conversion; hits give high values; factor 1 = untreated enzyme, 0 = blocked. Cytochrome P450 2C9 (Homo sapiens), P11712;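 active = activation factor of 2 or more for CYP2C9 at a 5 µM dose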;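 note: 0 = sulfaphenazole-blocked wells and 1 = vehicle-only wells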
CYP2C9 inh – blockers of cytochrome P450 2C9 activity – biochemical, luminescence, ADME assay, primary screen; P11712; inhibition, % at 5 µM; actives 20% (n = 96,000); CYP2C9 Supersomes, luciferin-H conversion;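 active = blocking of liver enzyme CYP2C9 beyond about 50% at 5 µM, limit read from the data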
Ecoli WT expand – growth inhibitors of wild-type E. coli, primary screen, strain BW25113, expanded library, OD600. OD600 absorbance. growth inhibition, % at 100 µM. actives 0.15% (n = 98,000);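 active = growth inhibition above about 50% at one test dose, limit read from the data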;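 note: growth measured after 20 h incubation at 37 °C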
Starred values were filed as active, the others as inactive; / = not tested or not shown.

SMILES	CYP2C19 activ	tolC growth inh	CYP2C19 inhib	CYP2C9 activ	CYP2C9 inh	Ecoli WT expand
Cc1ccccc1OCCCC(=O)Nc1nccs1	0.2	13.6	80.5*	0.6	35.6	-12.0
CCn1cc(S(=O)(=O)CC(=O)N2CCc3ccccc32)c2ccccc21	/	-1.8	/	/	/	/
O=C(NC12CC3CC(CC(C3)C1)C2)c1cc2nc(-c3ccco3)cc(C(F)(F)F)n2n1	0.9	53.5	9.0	0.8	23.5	-5.0
CCOC(=O)C1/C(=N\O)CC(C)(O)C(C(=O)OCC)C1c1ccc(N(C)C)cc1 (stereo not drawn)	0.2	13.6	83.6*	0.8	20.8	1.0
O=C(NCCC1=CCCCC1)c1ccc(=O)oc1	0.4	-5.6	56.0*	0.9	13.9	1.0
O=C(CC1CCCC1)OCn1nnc2ccccc2c1=O	0.8	0.3	22.8	0.8	17.2	2.0
COc1cccc(-c2nn(C)c3sc(C(=O)NCc4ccc(C)o4)cc23)c1	0.8	36.1	22.7	0.5	54.1*	-16.0
CCS(=O)(=O)N1CCN(C(=O)c2cccnc2)CC1	1	-5.4	2.5	1	-3.4	-4.0
Cc1ccc(C)n1-n1c(C)nc2scc(-c3cccs3)c2c1=O	0.2	32.9	78.9*	0.3	70.6*	-7.0
COc1ccc(/C(O)=C2/C(=O)C(=O)N(CCN(C)C)C2c2ccc(F)cc2)cc1Cl (stereo not drawn)	0.9	-6.2	11.9	1	-0.8	-1.0
Oc1ccc(-n2cnnn2)cc1	1.1	/	-10.4	1.4	-40.9	-23.0
CSc1oc(-c2ccco2)nc1S(=O)(=O)c1ccc(F)cc1	/	-0.6	/	/	/	-1.0
CCOC(=O)N1CCN(Cc2nc3c(c(=O)n(C)c(=O)n3C)n2Cc2cc(C)ccc2C)CC1	0.7	18.6	27.2	0.9	12.4	/
CCCCCCNC(=O)Cc1nc2nc(C)cc(C)n2n1	1.1	-1.4	-11.8	1.2	-15.4	11.0
O=C(NCc1cccnc1)c1noc2c1CCCC2	0.3	-17.0	66.8*	1.1	-7.5	7.0
CSc1nc(N2CCOCC2)c2c(c1C#N)CC(C)(C)OC2	0.4	/	60.8*	0	96.8*	6.0
COc1cccc(CNC(=O)C2CCCN(S(C)(=O)=O)C2)c1 (stereo not drawn)	0.9	-2.0	7.9	0.3	74.9*	7.0
O=C1c2ccccc2C(=O)N1CCc1ccccn1	0.2	2.2	83.7*	0.9	10.0	2.0
O=C(CS(=O)(=O)Cc1ccccc1)Nc1nc2c(s1)CCCC2	0.4	25.9	55.8*	1	-3.0	21.0
CCC(C)NC(=O)C(CCSC)NC(=O)c1ccccc1 (stereo not drawn)	0.7	/	26.0	0.6	35.3	-4.0
CC(=O)Nc1ccc(-n2c(C)nc(=O)c(-c3ccccc3)c2C)cc1	1.1	-1.5	-7.0	1.1	-13.3	6.0
CCOc1cccc(NC(=O)C2CC(=O)N(C)C(=Nc3ccccc3)S2)c1 (stereo not drawn)	0.7	57.4	25.9	0.3	73.7*	-4.0
O=S(=O)(NCCc1ccccc1)c1cccc2nsnc12	0	/	99.4*	0.4	59.4*	0.0
O=c1c2c(-c3cccs3)csc2ncn1-c1ccc(Br)cc1	0.6	/	37.1	0.7	32.2	-13.0
COc1cc(-c2nc(S(=O)(=O)c3ccc(Cl)cc3)c(N3CCOCC3)o2)cc(OC)c1OC	0.8	11.8	21.5	0.4	61.9*	-6.0
SMILES	CYP2C19 activ	tolC growth inh	CYP2C19 inhib	CYP2C9 activ	CYP2C9 inh	Ecoli WT expand
O=c1sc2ccccc2n1CCOc1ccccc1	0	22.6	98.2*	0.1	87.9*	4.0
CCOC(=O)N1CCN(C(=O)CCCn2c(=S)[nH]c3ccccc3c2=O)CC1	0.5	-8.0	52.0*	0.8	22.1	1.0
CC(OC(=O)CN1C(=O)NC(C)(C)C1=O)C(=O)c1ccccc1 (stereo not drawn)	0.4	/	59.6*	0.8	23.9	14.0
CNc1nc(SCc2ccccc2Cl)nc2c1CCCC2	0	/	97.5*	0.1	90.1*	-9.0
Cc1ccccc1-c1noc(CCC(=O)NCC2CCCO2)n1 (stereo not drawn)	1	/	-0.3	0.9	10.9	-3.0
Cc1ccc(N)cc1CN1CCCC1=O	0.9	-31.4	11.1	0.9	7.0	0.0
O=C(CSc1nc(-c2ccco2)cc(C(F)(F)F)n1)Nc1ccc(C(=O)N2CCCCC2)cc1	0.4	22.4	55.4*	0.1	85.3*	-9.0
O=C(Nc1ccnc(-c2cccnc2)n1)c1ccccc1Cl	0.8	/	24.1	0.8	25.0	0.0
CCOc1ccc(S(=O)(=O)NCc2ccco2)c2ccccc12	0.4	5.1	63.6*	1.1	-13.6	-7.0
Nc1cc(=O)[nH]n1C1CCN(c2ccccc2)CC1	0.9	-19.7	12.2	1.4	-36.6	3.0
O=C(NCC1COc2ccccc2O1)c1ccccc1 (stereo not drawn)	0.1	-6.3	94.7*	0.8	16.7	6.0
Cn1c(=O)oc2cc(S(=O)(=O)NC(Cc3ccccc3)C(=O)N3CCCCC3)ccc21 (stereo not drawn)	0.6	2.5	40.4	0.9	13.2	1.0
CC1Cc2cc(/C(O)=C3/C(=O)C(=O)N(Cc4ccco4)C3c3cccs3)ccc2O1 (stereo not drawn)	1.1	25.4	-9.0	1	-1.7	4.0
COc1ccc(-c2noc(CCC(=O)NCCN(C)Cc3ccccc3)n2)cc1	0.6	-3.5	43.5	0.7	34.7	3.0
COc1cccc(NC(=O)Cn2c(=O)c3c(ncn3Cc3ccccc3)n(Cc3ccccc3)c2=O)c1	0.9	/	6.5	1.1	-5.9	-7.0
CCN1C(=O)CC(C(=O)O)SC1=Nc1ccc(OC)cc1 (stereo not drawn)	1	-3.9	-4.9	1.1	-8.0	-3.0
Cc1cc(Cl)ccc1Oc1ncc(-c2ccc(Cl)cc2)cn1	0.8	/	23.6	1	3.3	-13.0
COC(=O)CN1C(=O)C2(C(C#N)=C(N)Oc3c2c(C)nn3-c2ccccc2)c2ccccc21 (stereo not drawn)	/	5.8	/	/	/	-5.0
CCCCCC1CC(CC(=O)O)C(=O)O1 (stereo not drawn)	0.8	-11.5	16.7	0.9	10.9	-8.0
N/C(=N\OS(=O)(=O)c1ccc2ccccc2c1)c1ccncc1	0.7	/	30.4	0.3	68.1*	2.0
